From ChEMBL document CHEMBL4811275, “Iodinated 1,2-diacylhydrazines, benzohydrazide-hydrazones and their analogues as dual antimicrobial and cytotoxic agents” (Bioorg Med Chem, 2021)
Values after ≈ are worked out from the molar mass of the structure shown. Active and inactive are the calls of the source. The rule behind the calls is not given here.

Columns and labels:
Candida albicans [1] = assay: Antifungal activity against Candida albicans ATCC 24443 assessed as reduction in fungal growth incubated for 48 hrs by broth microdilution method; assay type: functional
In short: (§1)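 Broth microdilution per EUCAST (yeasts and moulds), modified: twofold dilutions from DMSO (final ≤1% v/v) in RPMI-1640 with L-glutamine, 2% glucose, MOPS-buffered pH 7.0; scale from 0.49 µM. Static, dark, humidified, 35 ± 2 °C for 24 and 48 h (Trichophyton interdigitale 72 and 120 h). MIC = complete visible inhibition by eye; duplicates within one dilution step.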

[2] = tested on: Staphylococcus epidermidis; assay: Antibacterial activity against Staphylococcus epidermidis ATCC 12228 assessed as reduction in bacterial growth incubated for 24 hrs by broth microdilution method; assay type: functional
In short: (§2)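 Cation-adjusted Mueller-Hinton broth microdilution per EUCAST, modified; compounds from DMSO stocks, final DMSO ≤1% v/v; scale starting from 0.49 µM. Static incubation at 35 ± 2 °C, dark, humidified, read at 24 and 48 h. MIC = lowest concentration with no visible growth by eye; duplicates, parallel readings within one dilution step; growth and medium/DMSO controls included.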

Pichia kudriavzevii [3] = assay: Antifungal activity against Candida krusei ATCC 6258 assessed as reduction in fungal growth incubated for 24 hrs by broth microdilution method; assay type: functional; in short: as §1
Escherichia coli [4] = assay: Antibacterial activity against Escherichia coli ATCC 25922 assessed as reduction in bacterial growth incubated for 48 hrs by broth microdilution method; assay type: functional; in short: as §2
Candida parapsilosis [5] = assay: Antifungal activity against Candida parapsilosis ATCC 22019 assessed as reduction in fungal growth incubated for 24 hrs by broth microdilution method; assay type: functional; conditions: Lodderomyces parapsilosis; in short: as §1
[6] = Therapeutic index, ratio of IC50 for cytotoxicity against human HepG2 cells to MIC for antifungal activity against Candida albicans ATCC 24443
Escherichia coli [7] = assay: Antibacterial activity against Escherichia coli ATCC 25922 assessed as reduction in bacterial growth incubated for 24 hrs by broth microdilution method; assay type: functional; in short: as §2
Staphylococcus aureus [8] = assay: Antibacterial activity against Staphylococcus aureus ATCC 29213 assessed as reduction in bacterial growth incubated for 24 hrs by broth microdilution method; assay type: functional; in short: as §2
HepG2 [9] = assay: Cytotoxicity against human HepG2 cells assessed as reduction in cell viability incubated for 24 hrs by cell-titer 96 aqueous one solution cell proliferation assay; assay type: functional, cell-based; conditions: HepG2, 24 h
Candida albicans [10] = assay: Antifungal activity against Candida albicans ATCC 24443 assessed as reduction in fungal growth incubated for 24 hrs by broth microdilution method; assay type: functional; in short: as §1
Candida parapsilosis [11] = assay: Antifungal activity against Candida parapsilosis ATCC 22019 assessed as reduction in fungal growth incubated for 48 hrs by broth microdilution method; assay type: functional; conditions: Lodderomyces parapsilosis; in short: as §1
HK-2 = assay: Cytotoxicity against human HK-2 cells assessed as reduction in cell viability incubated for 24 hrs by cell-titer 96 aqueous one solution cell proliferation assay; assay type: cell-based; conditions: HK-2, 24 h
Pichia kudriavzevii [12] = assay: Antifungal activity against Candida krusei ATCC 6258 assessed as reduction in fungal growth incubated for 48 hrs by broth microdilution method; assay type: functional; in short: as §1
Lichtheimia corymbifera [13] = assay: Antifungal activity against Lichtheimia corymbifera CCM 8077 assessed as reduction in fungal growth incubated for 48 hrs by broth microdilution method; assay type: functional; in short: as §1
Staphylococcus aureus [14] = assay: Antibacterial activity against Staphylococcus aureus ATCC 29213 assessed as reduction in bacterial growth incubated for 48 hrs by broth microdilution method; assay type: functional; in short: as §2
Staphylococcus aureus [15] = assay: Antibacterial activity against methicillin-resistant Staphylococcus aureus ATCC 43300 assessed as reduction in bacterial growth incubated for 48 hrs by broth microdilution method; assay type: functional
In short: (§3)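 EUCAST-based broth microdilution in cation-adjusted Mueller-Hinton broth. DMSO stocks, final DMSO ≤1% v/v, concentration scale starting from 0.49 µM. Static incubation at 35 ± 2 °C, dark and humidified. Run in duplicate, accepted only if parallel MICs differ by at most one dilution step. MIC is the lowest concentration with no visible growth by naked eye.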

Lichtheimia corymbifera [16] = assay: Antifungal activity against Lichtheimia corymbifera CCM 8077 assessed as reduction in fungal growth incubated for 24 hrs by broth microdilution method; assay type: functional; in short: as §1
[17] = tested on: Trichophyton interdigitale; assay: Antifungal activity against Trichophyton interdigitale ATCC 9533 assessed as reduction in fungal growth incubated for 72 hrs by broth microdilution method; assay type: functional; in short: as §1
[18] = tested on: Trichophyton interdigitale; assay: Antifungal activity against Trichophyton interdigitale ATCC 9533 assessed as reduction in fungal growth incubated for 120 hrs by broth microdilution method; assay type: functional; in short: as §1
Enterococcus faecalis [19] = assay: Antibacterial activity against Enterococcus faecalis ATCC 29212 assessed as reduction in bacterial growth incubated for 48 hrs by broth microdilution method; assay type: functional; in short: as §2
Enterococcus faecalis [20] = assay: Antibacterial activity against Enterococcus faecalis ATCC 29212 assessed as reduction in bacterial growth incubated for 24 hrs by broth microdilution method; assay type: functional; in short: as §2
[21] = tested on: Staphylococcus epidermidis; assay: Antibacterial activity against Staphylococcus epidermidis ATCC 12228 assessed as reduction in bacterial growth incubated for 48 hrs by broth microdilution method; assay type: functional; in short: as §2
Staphylococcus aureus [22] = assay: Antibacterial activity against methicillin-resistant Staphylococcus aureus ATCC 43300 assessed as reduction in bacterial growth incubated for 24 hrs by broth microdilution method; assay type: functional; in short: as §3
Candida albicans [23] = assay: Antifungal activity against Candida albicans ATCC 24443 assessed as reduction in fungal growth incubated for 48 hrs by broth microdilution method based spectrophotometric analysis; assay type: functional
[24] = tested on: Trichophyton interdigitale; assay: Antifungal activity against Trichophyton interdigitale ATCC 9533 assessed as reduction in fungal growth incubated for 72 hrs by broth microdilution method based spectrophotometric analysis; assay type: functional
Pichia kudriavzevii [25] = assay: Antifungal activity against Candida krusei ATCC 6258 assessed as reduction in fungal growth incubated for 48 hrs by broth microdilution method based spectrophotometric analysis; assay type: functional
Candida parapsilosis [26] = assay: Antifungal activity against Candida parapsilosis ATCC 22019 assessed as reduction in fungal growth incubated for 24 hrs by broth microdilution method based spectrophotometric analysis; assay type: functional; conditions: Lodderomyces parapsilosis
Lichtheimia corymbifera [27] = assay: Antifungal activity against Lichtheimia corymbifera CCM 8077 assessed as reduction in fungal growth incubated for 48 hrs by broth microdilution method based spectrophotometric analysis; assay type: functional
Lichtheimia corymbifera [28] = assay: Antifungal activity against Lichtheimia corymbifera CCM 8077 assessed as reduction in fungal growth incubated for 24 hrs by broth microdilution method based spectrophotometric analysis; assay type: functional
Pichia kudriavzevii [29] = assay: Antifungal activity against Candida krusei ATCC 6258 assessed as reduction in fungal growth incubated for 24 hrs by broth microdilution method based spectrophotometric analysis; assay type: functional
[30] = tested on: Trichophyton interdigitale; assay: Antifungal activity against Trichophyton interdigitale ATCC 9533 assessed as reduction in fungal growth incubated for 120 hrs by broth microdilution method based spectrophotometric analysis; assay type: functional
Candida albicans [31] = assay: Antifungal activity against Candida albicans ATCC 24443 assessed as reduction in fungal growth incubated for 24 hrs by broth microdilution method based spectrophotometric analysis; assay type: functional
Candida parapsilosis [32] = assay: Antifungal activity against Candida parapsilosis ATCC 22019 assessed as reduction in fungal growth incubated for 48 hrs by broth microdilution method based spectrophotometric analysis; assay type: functional; conditions: Lodderomyces parapsilosis
HepG2 [33] = assay: Antiproliferative activity against human HepG2 cells assessed as increase in caspase 3/7 level at 1 uM incubated for 24 hrs by Caspase-glo reagent based microplate reader analysis relative to control; assay type: functional
In short: (§4)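 HepG2 cells seeded at 15 000/well, compounds diluted in complete MEM, 24 h at 37 °C, 5% CO2; untreated vehicle controls. Caspase-Glo 3/7 reagent added, shaken 350 rpm at room temperature 60 min in dark, luminescence read. Expressed as fold of untreated control; triplicate wells, mean ± SD with n = 6.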

HepG2 [34] = assay: Antiproliferative activity against human HepG2 cells assessed as increase in caspase 3/7 level at 100 uM incubated for 24 hrs by Caspase-glo reagent based microplate reader analysis relative to control; assay type: functional; in short: as §4
Pseudomonas aeruginosa = assay: Antibacterial activity against Pseudomonas aeruginosa ATCC 27853 assessed as reduction in bacterial growth measured for 24 to 48 hrs by broth microdilution method; assay type: functional, organism-based; conditions: time 24-48 hrs; in short: as §2
Klebsiella pneumoniae = assay: Antibacterial activity against Klebsiella pneumoniae ATCC 10031 assessed as reduction in bacterial growth measured for 24 to 48 hrs by broth microdilution method; assay type: functional, organism-based; conditions: time 24-48 hrs; in short: as §2
Serratia marcescens = assay: Antibacterial activity against clinical isolate Serratia marcescens assessed as reduction in bacterial growth measured for 24 to 48 hrs by broth microdilution method; assay type: functional, organism-based; conditions: time 24-48 hrs; in short: as §2
Staphylococcus aureus [35] = assay: Antibacterial activity against methicillin-susceptible Staphylococcus aureus CCM 4223 assessed as reduction in bacterial growth measured for 24 to 48 hrs by broth microdilution method; assay type: functional, organism-based; conditions: time 24-48 hrs; in short: as §2

SMILES | MIC (Candida albicans [1]) [µM] | MIC [2] [µM] | MIC (Pichia kudriavzevii [3]) [µM] | MIC (Escherichia coli [4]) [µM] | MIC (Candida parapsilosis [5]) [µM] | MIC (Escherichia coli [7]) [µM] | MIC (Staphylococcus aureus [8]) [µM] | IC50 (HepG2 [9]) [µM] | MIC (Candida albicans [10]) [µM] | MIC (Candida parapsilosis [11]) [µM] | IC50 (HK-2) [µM] | MIC (Pichia kudriavzevii [12]) [µM] | MIC (Lichtheimia corymbifera [13]) [µM] | MIC (Staphylococcus aureus [14]) [µM] | MIC (Staphylococcus aureus [15]) [µM] | MIC (Lichtheimia corymbifera [16]) [µM] | MIC (Enterococcus faecalis [19]) [µM] | MIC (Enterococcus faecalis [20]) [µM] | MIC [21] [µM] | MIC (Staphylococcus aureus [22]) [µM] | also measured
O=C(N/N=C/c1cc(I)cc(I)c1O)c1ccc([N+](=O)[O-])cc1 | 7.81 (≈ 4.19 µg/mL) | 31.2 (≈ 16.8 µg/mL) | 62.5 (≈ 33.6 µg/mL) | > 125 | > 125 | > 125 | 31.2 (≈ 16.8 µg/mL) | 24.7 | 1.95 (≈ 1.05 µg/mL) | > 125 | 26.8 | > 125 | 62.5 (≈ 33.6 µg/mL) | 62.5 (≈ 33.6 µg/mL) | 62.5 (≈ 33.6 µg/mL) | 31.2 (≈ 16.8 µg/mL) | 125 (≈ 67.1 µg/mL) | 62.5 (≈ 33.6 µg/mL) | 62.5 (≈ 33.6 µg/mL) | 31.2 (≈ 16.8 µg/mL) | Ratio [6]: 13.1; MIC [17]: 3.9 µM (≈ 2.09 µg/mL); MIC [18]: 15.6 µM (≈ 8.39 µg/mL)
OC(Cn1cncn1)(Cn1cncn1)c1ccc(F)cc1F [FLUCONAZOLE] |  |  |  |  |  |  |  |  |  |  |  |  |  |  |  |  |  |  |  |  | MIC (Candida albicans [23]): 6.5 µM (≈ 1.99 µg/mL); MIC [24]: 52.2 µM (≈ 16 µg/mL); MIC (Pichia kudriavzevii [25]): > 104 µM; MIC (Candida parapsilosis [26]): 3.3 µM (≈ 1.01 µg/mL); MIC (Lichtheimia corymbifera [27]): > 104 µM; MIC (Lichtheimia corymbifera [28]): > 104 µM; MIC (Pichia kudriavzevii [29]): > 104 µM; MIC [30]: 52.2 µM (≈ 16 µg/mL); MIC (Candida albicans [31]): 6.5 µM (≈ 1.99 µg/mL); MIC (Candida parapsilosis [32]): 3.3 µM (≈ 1.01 µg/mL)
O=C(N/N=C/c1cc(I)cc(I)c1O)c1ccc(F)cc1 | 125 (≈ 63.8 µg/mL) | 31.2 (≈ 15.9 µg/mL) | 125 (≈ 63.8 µg/mL) | > 500 | 62.5 (≈ 31.9 µg/mL) | > 500 | 15.6 (≈ 7.97 µg/mL) | 12.1 | 62.5 (≈ 31.9 µg/mL) | 125 (≈ 63.8 µg/mL) | 55.6 | 125 (≈ 63.8 µg/mL) | 125 (≈ 63.8 µg/mL) | 31.2 (≈ 15.9 µg/mL) | 31.2 (≈ 15.9 µg/mL) | 125 (≈ 63.8 µg/mL) | 62.5 (≈ 31.9 µg/mL) | 31.2 (≈ 15.9 µg/mL) | 31.2 (≈ 15.9 µg/mL) | 15.6 (≈ 7.97 µg/mL) | MIC [17]: 15.6 µM (≈ 7.97 µg/mL); MIC [18]: 62.5 µM (≈ 31.9 µg/mL); fold change (FC) (HepG2 [33]): 1.36; fold change (FC) (HepG2 [34]): 1.33
O=C(N/N=C/c1cc(I)cc(I)c1O)c1ccc(C(F)(F)F)cc1 |  | 31.2 (≈ 17.5 µg/mL) |  | > 250 |  | > 250 | 31.2 (≈ 17.5 µg/mL) | 11.7 |  |  | 49.9 |  |  | 31.2 (≈ 17.5 µg/mL) | 31.2 (≈ 17.5 µg/mL) |  | 31.2 (≈ 17.5 µg/mL) | 31.2 (≈ 17.5 µg/mL) | 31.2 (≈ 17.5 µg/mL) | 31.2 (≈ 17.5 µg/mL) | fold change (FC) (HepG2 [34]): 1.37
O=C(N/N=C/c1cc(I)cc(I)c1O)c1ccc(O)cc1 |  | 62.5 (≈ 31.8 µg/mL) |  | 250 (≈ 127 µg/mL) |  | 250 (≈ 127 µg/mL) | 31.2 (≈ 15.9 µg/mL) | 19.2 |  |  |  |  |  | 62.5 (≈ 31.8 µg/mL) | 62.5 (≈ 31.8 µg/mL) |  | 250 (≈ 127 µg/mL) | 250 (≈ 127 µg/mL) | 125 (≈ 63.5 µg/mL) | 62.5 (≈ 31.8 µg/mL) | Activity (Pseudomonas aeruginosa): inactive; Activity (Klebsiella pneumoniae): inactive; Activity (Serratia marcescens): inactive; Activity (Staphylococcus aureus [35]): Active
